Calls of active or inactive are those of the source. The rule behind the calls is not given here.
How the values were obtained:
[1] = tested on: NCI-H522; assay: Cytotoxicity against human NCI-H522 cells assessed as reduction in cell viability incubated for 30 mins by methylene blue staining based analysis; conditions: NCI-H522, 0.5 h
[2] = tested on: HCT-116; assay: Cytotoxicity against human HCT-116 cells assessed as reduction in cell viability incubated for 30 mins by methylene blue staining based analysis; conditions: HCT-116, 0.5 h
[3] = molecular target: Histone deacetylase 1 (Homo sapiens, UniProt Q13547); assay: Inhibition of full length his6/FLAG-tagged human recombinant HDAC1(1 to 482 residues) expressed in Sf9 insect cells
[4] = molecular target: Protein deacetylase HDAC6 (Homo sapiens) (UniProt Q9UBN7); assay: Inhibition of HDAC6 in human NCI-H522 cells assessed as increase in acetylation of tubulin at 5 uM measured for 3 days by Western blot analysis; type: cell-based; conditions: time 3.0 day
[5] = molecular target: T1, Histone deacetylase 8 (Homo sapiens, UniProt Q9BY41); assay: Inhibition of full length C-terminal his-tagged human recombinant HDAC8 expressed in Sf9 insect cells
T1 sequence (Q9BY41 whole entry): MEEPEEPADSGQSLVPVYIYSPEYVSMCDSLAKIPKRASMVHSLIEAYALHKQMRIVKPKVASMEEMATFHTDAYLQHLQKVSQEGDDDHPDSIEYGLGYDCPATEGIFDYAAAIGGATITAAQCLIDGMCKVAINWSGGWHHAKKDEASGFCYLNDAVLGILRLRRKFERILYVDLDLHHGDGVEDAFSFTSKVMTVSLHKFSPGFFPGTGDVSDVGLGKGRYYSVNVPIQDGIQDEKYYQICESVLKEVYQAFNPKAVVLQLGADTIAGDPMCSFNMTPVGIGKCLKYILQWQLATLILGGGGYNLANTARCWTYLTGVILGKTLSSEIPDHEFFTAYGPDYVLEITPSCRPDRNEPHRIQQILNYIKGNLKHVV

[6] = molecular target: Histone deacetylase 3 (Homo sapiens, UniProt O15379); assay: Inhibition of full length C-terminal his6/FLAG-tagged human recombinant HDAC3 ([…]) expressed in Sf9 insect cells
[7] = molecular target: T2, Protein deacetylase HDAC6 (Homo sapiens, UniProt Q9UBN7); assay: Inhibition of full length C-terminal FLAG-tagged human recombinant HDAC6 expressed inSf9 insect cells; design: species or system Sf9
T2 sequence (Q9UBN7 whole entry): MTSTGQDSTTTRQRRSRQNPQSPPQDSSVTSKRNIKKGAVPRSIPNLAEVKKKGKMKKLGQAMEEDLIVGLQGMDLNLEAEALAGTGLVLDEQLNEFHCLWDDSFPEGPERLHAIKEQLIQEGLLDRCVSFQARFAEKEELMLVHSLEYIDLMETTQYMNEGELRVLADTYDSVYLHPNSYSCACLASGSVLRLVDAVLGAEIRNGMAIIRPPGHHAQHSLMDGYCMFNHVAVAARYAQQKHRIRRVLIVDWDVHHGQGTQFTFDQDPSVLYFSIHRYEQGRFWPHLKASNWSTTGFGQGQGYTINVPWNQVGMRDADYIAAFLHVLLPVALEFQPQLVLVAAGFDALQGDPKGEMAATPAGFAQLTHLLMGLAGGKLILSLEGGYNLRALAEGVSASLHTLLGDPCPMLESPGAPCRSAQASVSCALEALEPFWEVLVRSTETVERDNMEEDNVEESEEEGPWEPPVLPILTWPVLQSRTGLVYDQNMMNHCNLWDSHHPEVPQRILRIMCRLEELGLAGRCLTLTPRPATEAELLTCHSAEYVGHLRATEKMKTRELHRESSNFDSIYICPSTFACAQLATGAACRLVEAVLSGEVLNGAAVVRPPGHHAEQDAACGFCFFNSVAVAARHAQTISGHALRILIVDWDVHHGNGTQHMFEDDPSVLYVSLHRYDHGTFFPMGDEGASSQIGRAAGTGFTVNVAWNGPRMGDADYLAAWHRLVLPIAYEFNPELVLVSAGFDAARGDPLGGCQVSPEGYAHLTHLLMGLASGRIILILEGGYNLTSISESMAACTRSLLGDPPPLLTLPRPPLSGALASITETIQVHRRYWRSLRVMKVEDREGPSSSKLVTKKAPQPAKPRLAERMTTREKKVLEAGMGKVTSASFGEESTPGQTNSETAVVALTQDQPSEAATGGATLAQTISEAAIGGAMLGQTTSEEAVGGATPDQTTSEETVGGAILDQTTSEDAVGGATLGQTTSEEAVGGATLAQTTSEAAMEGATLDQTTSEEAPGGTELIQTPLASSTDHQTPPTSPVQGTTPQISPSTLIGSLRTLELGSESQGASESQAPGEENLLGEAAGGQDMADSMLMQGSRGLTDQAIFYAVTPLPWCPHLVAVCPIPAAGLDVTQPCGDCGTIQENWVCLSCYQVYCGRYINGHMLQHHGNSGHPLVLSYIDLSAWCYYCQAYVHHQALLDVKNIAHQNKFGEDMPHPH

[8] = molecular target: Histone deacetylase 2 (Homo sapiens, UniProt Q92769)
[9] = tested on: NCI-H522; assay: Cytotoxicity against human NCI-H522 cells assessed as reduction in cell survival at 1 to 5 uM incubated for 3 days in presence of ferroptosis inhibitor, liproxstatin-1 by methylene blue staining based analysis; type: functional; conditions: dose 1-5 µM, time 3.0 day
[10] = molecular target: Histone deacetylase 4 (Homo sapiens, UniProt P56524); assay: Inhibition of […] N-terminal GST/C-terminal his-tagged human recombinant HDAC4 (627 to 1084 residues) expressed in Sf9 insect cells
[11] = tested on: NCI-H522; assay: Cytotoxicity against human NCI-H522 cells assessed as reduction in cell survival at 1 to 5 uM incubated for 3 days in presence of 2-Bromo-N-(7-(hydroxyamino)-7-oxoheptyl)thiazole-4-carboxamide by methylene blue staining based analysis; type: functional; conditions: dose 1-5 µM, time 3.0 day
Outline: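 Cells (5000/well, n = 3, DMEM with 10% serum, 37 °C, 5% CO2) were treated the day after plating and kept for three days. […] Survival was expressed relative to DMSO.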

[12] = Neurotoxicity in human SH-SY5Y cells assessed as decrease in cell viability at 1.665 to 6.665 uM incubated for 3 days; type: toxicity, cell-based; conditions: 72 h, dose 1.665-6.665 µM, time 3 day
Outline: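 SH-SY5Y cells were grown on poly-D-lysine in DMEM/F12 with 10% FBS and seeded at 15,000/well 36 h before dosing, with DMSO as vehicle. Viability was read by MTT: 2 h at 37 °C, then solubilization for 1 h and absorbance at 570. Data are triplicates from three separate experiments.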

[13] = tested on: NCI-H522; assay: Induction of cell cycle arrest in human NCI-H522 cells assessed as accumulation at G2/M phase 5 uM incubated for 24 to 72 hrs by PI staining based flow cytometric analysis; type: functional; conditions: time lower […], time upper […]
[14] = tested on: NCI-H522; assay: Induction of cell cycle arrest in human NCI-H522 cells assessed as accumulation at G1 phase 5 uM incubated for 24 to 72 hrs by PI staining based flow cytometric analysis; type: functional; conditions: time lower […], time upper […]
[15] = tested on: NCI-H522; assay: Induction of cell cycle arrest in human NCI-H522 cells assessed as accumulation at S phase 5 uM incubated for 24 to 72 hrs by PI staining based flow cytometric analysis; type: functional; conditions: time lower […], time upper […]

Histone deacetylase 3, sequence (O15379 whole entry): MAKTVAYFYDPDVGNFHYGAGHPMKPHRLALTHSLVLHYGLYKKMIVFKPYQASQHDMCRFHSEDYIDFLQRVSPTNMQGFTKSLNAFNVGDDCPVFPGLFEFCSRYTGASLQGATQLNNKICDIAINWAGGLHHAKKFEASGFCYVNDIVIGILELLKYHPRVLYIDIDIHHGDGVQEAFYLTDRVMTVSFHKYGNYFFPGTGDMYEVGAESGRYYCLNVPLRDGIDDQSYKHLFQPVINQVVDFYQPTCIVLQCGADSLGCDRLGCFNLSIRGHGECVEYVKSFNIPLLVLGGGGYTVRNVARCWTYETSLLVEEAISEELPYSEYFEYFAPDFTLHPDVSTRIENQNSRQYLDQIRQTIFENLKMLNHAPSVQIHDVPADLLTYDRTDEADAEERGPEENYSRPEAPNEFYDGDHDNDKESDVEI
Histone deacetylase 1, sequence (Q13547 whole entry, the tested form may be a part): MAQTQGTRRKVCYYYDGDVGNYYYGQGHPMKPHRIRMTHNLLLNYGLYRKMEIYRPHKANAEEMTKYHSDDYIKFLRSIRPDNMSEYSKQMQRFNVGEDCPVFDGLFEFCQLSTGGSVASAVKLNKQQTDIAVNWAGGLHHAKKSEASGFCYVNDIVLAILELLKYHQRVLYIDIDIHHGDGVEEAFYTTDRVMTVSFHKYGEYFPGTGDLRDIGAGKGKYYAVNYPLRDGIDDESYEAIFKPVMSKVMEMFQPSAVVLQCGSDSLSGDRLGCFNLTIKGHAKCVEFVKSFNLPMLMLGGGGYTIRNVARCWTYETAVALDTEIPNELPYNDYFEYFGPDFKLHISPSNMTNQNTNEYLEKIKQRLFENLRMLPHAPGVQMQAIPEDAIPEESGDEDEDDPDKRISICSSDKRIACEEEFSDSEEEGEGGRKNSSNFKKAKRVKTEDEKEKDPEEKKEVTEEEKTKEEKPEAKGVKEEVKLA
Histone deacetylase 4, sequence (P56524 whole entry, the tested form may be a part): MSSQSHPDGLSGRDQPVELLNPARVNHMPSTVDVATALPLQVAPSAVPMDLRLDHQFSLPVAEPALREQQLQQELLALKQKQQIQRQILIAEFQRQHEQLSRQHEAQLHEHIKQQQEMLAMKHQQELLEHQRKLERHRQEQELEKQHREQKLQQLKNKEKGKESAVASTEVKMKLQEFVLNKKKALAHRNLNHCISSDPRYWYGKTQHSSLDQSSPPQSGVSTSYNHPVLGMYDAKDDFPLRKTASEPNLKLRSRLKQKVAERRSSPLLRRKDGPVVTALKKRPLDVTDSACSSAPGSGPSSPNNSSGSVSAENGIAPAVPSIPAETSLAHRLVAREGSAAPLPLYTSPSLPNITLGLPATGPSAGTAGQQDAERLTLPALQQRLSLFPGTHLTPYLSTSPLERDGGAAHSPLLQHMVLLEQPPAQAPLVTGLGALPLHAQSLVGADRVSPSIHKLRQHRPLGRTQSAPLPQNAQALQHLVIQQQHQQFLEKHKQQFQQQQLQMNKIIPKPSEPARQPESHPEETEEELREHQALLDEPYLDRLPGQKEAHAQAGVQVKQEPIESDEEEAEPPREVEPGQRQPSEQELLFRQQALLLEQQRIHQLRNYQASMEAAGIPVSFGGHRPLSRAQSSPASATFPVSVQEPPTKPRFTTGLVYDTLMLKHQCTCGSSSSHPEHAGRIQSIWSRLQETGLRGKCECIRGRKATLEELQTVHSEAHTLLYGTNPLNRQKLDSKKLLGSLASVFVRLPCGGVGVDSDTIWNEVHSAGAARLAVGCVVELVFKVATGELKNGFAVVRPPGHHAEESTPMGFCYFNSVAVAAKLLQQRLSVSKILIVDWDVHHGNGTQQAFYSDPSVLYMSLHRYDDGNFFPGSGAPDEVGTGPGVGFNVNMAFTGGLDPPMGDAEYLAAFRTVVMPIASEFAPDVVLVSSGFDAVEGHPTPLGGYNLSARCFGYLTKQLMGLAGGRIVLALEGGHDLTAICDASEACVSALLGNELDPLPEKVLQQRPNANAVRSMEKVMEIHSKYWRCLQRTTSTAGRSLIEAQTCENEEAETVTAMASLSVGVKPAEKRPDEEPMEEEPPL
Histone deacetylase 2, sequence (Q92769 whole entry): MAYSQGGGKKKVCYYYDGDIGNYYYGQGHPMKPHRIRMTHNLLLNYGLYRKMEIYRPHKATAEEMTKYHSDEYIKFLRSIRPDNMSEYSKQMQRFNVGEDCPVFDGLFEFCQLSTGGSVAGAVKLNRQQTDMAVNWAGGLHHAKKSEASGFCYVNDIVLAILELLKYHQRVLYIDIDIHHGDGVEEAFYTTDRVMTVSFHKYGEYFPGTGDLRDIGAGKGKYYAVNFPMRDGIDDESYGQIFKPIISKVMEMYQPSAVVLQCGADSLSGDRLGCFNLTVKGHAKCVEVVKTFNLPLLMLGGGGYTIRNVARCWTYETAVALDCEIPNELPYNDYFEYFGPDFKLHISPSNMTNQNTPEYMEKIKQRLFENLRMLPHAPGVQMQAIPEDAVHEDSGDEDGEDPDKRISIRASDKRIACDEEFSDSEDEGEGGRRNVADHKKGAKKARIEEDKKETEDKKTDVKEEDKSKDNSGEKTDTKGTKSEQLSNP

Row | IC50 [3] | IC50 [5] | IC50 [6] | IC50 [7] | SMILES | IC50 [1] | IC50 [2] | Activity [9] | also measured
1 | – | – | – | – | C#Cc1nc(C=CCCCCCC(=O)NO)cs1 | 1670 nM | 3.42 µM | – | –
2 | 890 nM | 1800 nM | 1100 nM | 160 nM | C#Cc1nc(/C=C/C(=O)NO)cs1 | – | – | – | inhibition [4]: Active; IC50 [8]: 1700 nM
3 | – | – | – | – | C#Cc1nc(/C=C\CCCCCC(=O)OCC)cs1 | – | – | Active | –
4 | 72 nM | 270 nM | 91 nM | 10 nM | C#Cc1nc(/C=C/CCCCCC(=O)NO)cs1 | 1590 nM | 4.96 µM | – | IC50 [10]: 8.6 µM
5 | – | – | – | – | C#Cc1nc(C(=O)NCCCCCCC(=O)OC)cs1 | – | – | Active | Activity [11]: Active; Activity [12]: Toxic
6 | – | – | – | – | O=C(CCCCCCC(=O)Nc1ccccc1)NO [VORINOSTAT] | – | – | – | Activity [13]: Active; Activity [14]: Active; Activity [15]: Active

— ChEMBL document CHEMBL5096224, “First-in-Class Dual Mechanism Ferroptosis-HDAC Inhibitor Hybrids” (J Med Chem, 2022)
